# Reference: ChEMBL document CHEMBL3596132, “Antiproliferative activity of O4-benzo[c]phenanthridine alkaloids against HCT-116 and HL-60 tumor cells” (Bioorg Med Chem Lett, 2015)
# Key:
# Assay type in all cases: functional, cell-based
# [1] = test system: HL-60; assay: Antiproliferative activity against human HL60 cells assessed as inhibition of cell viability after 48 hrs by WST-1 assay; conditions: HL-60, 48 h
# Procedure, shortened: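 WST-1 assay. HL-60 cells were seeded at 1.0 × 10^4 per well in FBS-containing medium together with test agents and incubated 48 h. Absorbance read at 415 nm. Viability expressed as percent of untreated controls; IC50 reported.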
# [2] = test system: HCT-116; assay: Antiproliferative activity against human HCT116 cells assessed as inhibition of cell viability after 48 hrs by MTT assay; conditions: HCT-116, 48 h
# Procedure, shortened: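 HCT-116 cells seeded at 2.0 × 10^3 per well and allowed to attach for 24 h at 37 °C, 5% CO2. Agents were added in FBS-containing medium for 48 h. MTT (5 mg/mL in PBS stock) was then added for 4 h, formazan dissolved in DMSO, and absorbance read at 570 nm. Viability expressed as percent of untreated controls; IC50 reported.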
# [3] = test system: HepG2; assay: Cytotoxicity against human HepG2 cells
Compound,IC50 [1] [µM],IC50 [2] [µM],IC50 [3] [µM]
COc1ccc2c(cnc3c4cc5c(cc4ccc23)OCO5)c1OC,> 10,> 10,
COc1ccc2c(c[n+](C)c3c4cc5c(cc4ccc23)OCO5)c1O,0.79,1.31,
COc1cc2c(cc1O)c[n+](C)c1c3cc4c(cc3ccc21)OCO4,> 10,> 10,
COc1cc2c[n+](C)c3c4cc5c(cc4ccc3c2cc1O)OCO5,3.28,3.35,
COc1ccc2c[n+](C)c3c4cc5c(cc4ccc3c2c1OC)OCO5,7.82,3.23,
COc1c(O)ccc2c[n+](C)c3c4cc5c(cc4ccc3c12)OCO5,> 10,> 10,
COc1cc2c(cc1O)-c1ccc3cc4c(cc3c1N(C)C2)OCO4,> 10,7.28,
COc1ccc2c(c1OC)-c1ccc3cc4c(cc3c1N(C)C2)OCO4,> 10,> 10,
COc1c(O)ccc2c1-c1ccc3cc4c(cc3c1N(C)C2)OCO4,> 10,> 10,
COc1ccc2c(cnc3c4cc5c(cc4ccc23)OCO5)c1O,> 10,> 10,
COc1cc2c(cnc3c4cc5c(cc4ccc23)OCO5)cc1O,> 10,> 10,
COc1cc2cnc3c4cc5c(cc4ccc3c2cc1O)OCO5,> 10,> 10,
COc1ccc2cnc3c4cc5c(cc4ccc3c2c1OC)OCO5,> 10,> 10,
COc1c(O)ccc2cnc3c4cc5c(cc4ccc3c12)OCO5,> 10,> 10,
COc1cc2c(cc1OC)-c1ccc3cc4c(cc3c1N(C)C2)OCO4,4.51,6.61,
COc1ccc2c(c1O)CN(C)c1c-2ccc2cc3c(cc12)OCO3,4.96,3.22,
COc1cc2cnc3c4cc5c(cc4ccc3c2cc1OC)OCO5,> 10,> 10,
COc1ccc2c(c[n+](C)c3c4cc5c(cc4ccc23)OCO5)c1OC [CHELERYTHRINE CHLORIDE],2.99,2.13,
COc1ccc2c(c1OC)CN(C)c1c-2ccc2cc3c(cc12)OCO3 [DIHYDROCHELERYTHRINE],> 10,> 10,
COc1cc2c[n+](C)c3c4cc5c(cc4ccc3c2cc1OC)OCO5 [NITIDINE CHLORIDE],3.41,4.42,3.52
